Measurements published in ChEMBL document CHEMBL4480408 (J Med Chem, 2019).

Legend:
[1] = biological target: GHB high-affinity binding site (rat)
[2] = biological target: GABA-A receptor; anion channel; assay: Displacement of [3H]muscimol from orthosteric binding site of GABA(A) receptor in Sprague-Dawley rat cortical synaptic membranes by liquid scintillation counting
[3] = biological target: T1, GABA-A receptor; alpha-1/beta-2/gamma-2 (Homo sapiens, UniProt P14867+P18507+P47870); assay type: cell-based
T1 sequence (P14867 whole entry): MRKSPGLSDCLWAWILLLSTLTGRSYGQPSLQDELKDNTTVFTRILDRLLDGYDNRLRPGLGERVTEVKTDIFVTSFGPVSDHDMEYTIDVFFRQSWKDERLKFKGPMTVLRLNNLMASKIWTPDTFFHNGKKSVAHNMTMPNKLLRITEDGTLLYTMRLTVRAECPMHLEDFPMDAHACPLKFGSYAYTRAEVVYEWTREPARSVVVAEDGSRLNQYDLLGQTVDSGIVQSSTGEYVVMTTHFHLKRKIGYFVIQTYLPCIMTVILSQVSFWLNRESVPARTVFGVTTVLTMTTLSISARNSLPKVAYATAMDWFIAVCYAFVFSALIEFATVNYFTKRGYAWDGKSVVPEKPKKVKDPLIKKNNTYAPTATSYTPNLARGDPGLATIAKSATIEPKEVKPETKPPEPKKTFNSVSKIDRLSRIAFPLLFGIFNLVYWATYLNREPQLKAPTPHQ
T1 sequence (P47870 whole entry): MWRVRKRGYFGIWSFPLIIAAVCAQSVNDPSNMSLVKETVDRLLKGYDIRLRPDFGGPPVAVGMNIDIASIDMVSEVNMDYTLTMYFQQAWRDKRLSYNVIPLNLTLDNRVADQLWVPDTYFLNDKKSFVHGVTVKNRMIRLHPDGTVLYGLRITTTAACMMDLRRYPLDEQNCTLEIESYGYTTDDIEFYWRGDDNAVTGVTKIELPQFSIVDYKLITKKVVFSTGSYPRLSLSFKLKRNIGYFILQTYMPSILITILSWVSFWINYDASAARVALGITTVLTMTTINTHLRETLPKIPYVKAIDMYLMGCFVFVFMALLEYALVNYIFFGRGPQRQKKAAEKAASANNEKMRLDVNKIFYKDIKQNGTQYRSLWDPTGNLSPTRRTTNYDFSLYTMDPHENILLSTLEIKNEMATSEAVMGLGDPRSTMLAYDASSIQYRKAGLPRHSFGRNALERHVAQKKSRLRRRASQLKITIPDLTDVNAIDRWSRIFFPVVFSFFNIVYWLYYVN
T1 sequence (P18507 whole entry): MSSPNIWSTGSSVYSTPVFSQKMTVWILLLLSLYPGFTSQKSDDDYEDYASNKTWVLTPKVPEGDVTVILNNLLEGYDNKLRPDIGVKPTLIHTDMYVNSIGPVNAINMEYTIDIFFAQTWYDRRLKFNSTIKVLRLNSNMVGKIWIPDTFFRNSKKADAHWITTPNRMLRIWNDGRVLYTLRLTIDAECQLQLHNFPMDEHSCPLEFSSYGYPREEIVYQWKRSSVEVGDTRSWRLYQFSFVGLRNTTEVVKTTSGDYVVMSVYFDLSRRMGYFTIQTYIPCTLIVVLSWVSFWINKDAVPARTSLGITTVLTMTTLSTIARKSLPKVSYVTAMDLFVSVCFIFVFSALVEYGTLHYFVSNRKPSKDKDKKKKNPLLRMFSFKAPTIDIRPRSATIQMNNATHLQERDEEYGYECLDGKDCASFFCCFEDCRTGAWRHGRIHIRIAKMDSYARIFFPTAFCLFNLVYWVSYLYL

[4] = Chemical stability of the compound; assay type: physicochemical
[5] = Metabolic stability in mouse plasma assessed as compound remaining at 10 uM preincubated for 5 mins followed by NADPH addition and measured at 0 min by UHPLC-MS/MS analysis; assay type: ADME, cell-free; conditions: read-out: Stability
How it was run: (§1)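 Parent loss and parent-drug formation quantified by UHPLC-MS/MS. Percent remaining = internal-standard-corrected peak area at each time ÷ peak area at 0 min × 100. The 0-min peak area was compared with freshly prepared compound in neat buffer and MeCN. A dash at 0 min means the compound degraded during sample preparation and pre-incubation. Mean of three biological replicates.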

[6] = Ratio of drug uptake in C57BL/6JRj mouse brain to plasma at 10 mg/kg, ip after 30 mins by LC-MS analysis; assay type: ADME, organism-based; conditions: read-out: BPR
How it was run: (§2)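 Mice dosed i.p. at 10 mg/kg. Compound concentrations measured in brain (ng/g) and plasma (ng/mL). Brain-to-plasma distribution ratio taken from these two concentrations.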

[7] = Metabolic stability in mouse liver microsomes assessed as compound remaining at 20 uM preincubated for 5 mins followed by NADPH addition and measured at 0 min by UHPLC-MS/MS analysis; assay type: ADME, Microsome; conditions: read-out: Stability
How it was run: as §1

[8] = Plasma concentration in C57BL/6JRj mouse at 10 mg/kg, ip after 30 mins by LC-MS analysis; assay type: ADME, organism-based
How it was run: as §2

[9] = Metabolic stability in mouse liver microsomes assessed as compound remaining at 20 uM preincubated for 5 mins followed by NADPH addition and measured at 60 mins by UHPLC-MS/MS analysis; assay type: ADME, Microsome; conditions: read-out: Stability
How it was run: as §1

[10] = Metabolic stability in mouse liver microsomes assessed as compound remaining at 20 uM preincubated for 5 mins followed by NADPH addition and measured at 30 mins by UHPLC-MS/MS analysis; assay type: ADME, Microsome; conditions: read-out: Stability
How it was run: as §1

[11] = Drug uptake in C57BL/6JRj mouse brain at 10 mg/kg, ip after 30 mins by LC-MS analysis; assay type: ADME, organism-based; conditions: read-out: Drug uptake
How it was run: as §2

[12] = Metabolic stability in mouse plasma assessed as compound remaining at 10 uM preincubated for 5 mins followed by NADPH addition and measured at 120 mins by UHPLC-MS/MS analysis; assay type: ADME, cell-free; conditions: read-out: Stability
How it was run: as §1

[13] = Metabolic stability in mouse plasma assessed as compound remaining at 10 uM preincubated for 5 mins followed by NADPH addition and measured at 60 mins by UHPLC-MS/MS analysis; assay type: ADME, cell-free; conditions: read-out: Stability
How it was run: as §1

[14] = Dissociation constant, pKa of the compound; assay type: physicochemical
[15] = Agonist activity at GABA(B) receptor (unknown origin); set-up: species or system Homo sapiens

Row | SMILES | Ki [1] [µM] | Ki [2] [µM] | further results
1 | On1cc(C2CCNCC2)c(-c2cccc(-c3ccccc3)c2)n1 | > 100 | 0.03 | 
2 | O=C(O)CCC(O)c1ccc(OCc2ccccc2)cc1 (stereo unspecified) | 0.12 | > 100 | 
3 | N=c1ccc(-c2ccc(Cl)cc2)nn1CCCC(=O)O | 11 | 0.61 | pKi [1]: 4.99; pKi [2]: 6.23
4 | N=c1ccc(-c2ccccc2)nn1CCCC(=O)O | 100 | 0.81 | 
5 | N=c1ccc(-c2ccc(OCc3ccccc3)cc2)nn1CCCC(=O)O | 3.1 | 0.016 | 
6 | N=c1ccc(-c2ccc(O)cc2)nn1CCCC(=O)O | 15 | 0.22 | IC50 [3]: 11 µM
7 | COc1cccc(-c2ccc3nc(CC(=O)O)cn3n2)c1 | 0.44 | > 100 | 
8 | COc1ccc(C2=NN3CC(CC(=O)O)N=C3C=C2)cc1 (stereo unspecified) | 45 | > 100 | 
9 | CC(C)(C)C(=O)OCOC(=O)Cc1cn2nc(-c3ccc(Cl)cc3)ccc2n1 |  |  | Stability [4]: Unstable
10 | CC(C)(C)OC(=O)Cc1cn2nc(-c3ccc(Cl)cc3)ccc2n1 |  |  | remaining at 0 h, 10 µM [5]: 100%; Kp at 0.5 h [6]: 3.68; remaining at 0 h, 20 µM [7]: 100%; concentration at 0.5 h [8]: 212 ng/mL; remaining at 1 h, 20 µM [9]: 98%; remaining at 0.5 h, 20 µM [10]: 90%; concentration at 0.5 h [11]: 798 ng/g; remaining at 2 h, 10 µM [12]: 36%; remaining at 1 h, 10 µM [13]: 51%
11 | CCOC(=O)Cc1cn2nc(-c3ccc(Cl)cc3)ccc2n1 |  |  | Stability [4]: Unstable
12 | O=C(O)Cc1cn2nc(-c3ccc(Cl)cc3)ccc2n1 | 0.22 | > 100 | remaining at 0 h, 10 µM [5]: 100%; Kp at 0.5 h [6]: 0.008; remaining at 0 h, 20 µM [7]: 100%; concentration at 0.5 h [8]: 7600 ng/mL; pKa [14]: 4.5; remaining at 1 h, 20 µM [9]: 100%; Stability [4]: Stable; remaining at 0.5 h, 20 µM [10]: 105%; concentration at 0.5 h [11]: 59 ng/g; remaining at 2 h, 10 µM [12]: 99%; remaining at 1 h, 10 µM [13]: 97%
13 | COc1ccc(-c2ccc3nc(CC(=O)O)cn3n2)cc1 | 0.83 | > 100 | pKi [1]: 6.09
14 | COc1cccc(C2=NN3CC(CC(=O)O)N=C3C=C2)c1 (stereo unspecified) | > 100 | > 100 | 
15 | O=C(O)Cc1cn2ccccc2n1 | 72 | > 100 | 
16 | O=C(O)CC1CN2N=C(c3ccc(Cl)cc3)C=CC2=N1 (stereo unspecified) | 146 | > 100 | pKa [14]: 9.7

Row | SMILES | Ki [1] [µM] | Ki [2] [µM] | further results
17 | N=c1ccc(-c2ccc([N+](=O)[O-])cc2)nn1CCCC(=O)O | 14 | 0.75 | IC50 [3]: 30 µM
18 | O=C(O)CC1CN2N=C(c3cccc(Cl)c3)C=CC2=N1 (stereo unspecified) | > 100 | > 100 | 
19 | O=C(O)Cc1cn2ncccc2n1 | 9.9 | > 100 | 
20 | CC(=O)OCOC(=O)Cc1cn2nc(-c3ccc(Cl)cc3)ccc2n1 |  |  | Stability [4]: Unstable
21 | N=c1ccc(-c2cccc(N)c2)nn1CCCC(=O)O | 30 | 1.1 | IC50 [3]: 30 µM
22 | O=C(O)Cc1cn2nc(-c3cccc(Cl)c3)ccc2n1 | 0.23 | > 100 | 
23 | O=C(O)Cc1cn2nc(-c3ccc(Cl)c(Cl)c3)ccc2n1 | 0.19 | > 100 | pKi [1]: 6.77
24 | O=C(O)Cc1cn2nc(-c3ccc(OCc4ccccc4)cc3)ccc2n1 | 2.2 | > 100 | 
25 | N=c1ccc(-c2cccc(Cl)c2)nn1CCCC(=O)O | 21 | 0.039 | pKi [1]: 4.66
26 | N=c1ccc(-c2cccc([N+](=O)[O-])c2)nn1CCCC(=O)O | 13 | 0.078 | IC50 [3]: 4.4 µM
27 | O=C(O)CC1CN2N=C(c3ccccc3)C=CC2=N1 (stereo unspecified) | 427 | > 100 | pKi [1]: 3.41
28 | N=c1ccc(-c2cccc(OCc3ccccc3)c2)nn1CCCC(=O)O | 4.2 | 0.87 | pKi [1]: 5.39; pKi [2]: 6.07
29 | N=c1ccc(-c2cccc(O)c2)nn1CCCC(=O)O | 16 | 0.13 | IC50 [3]: 3.9 µM
30 | O=C(O)Cc1cn2nc(-c3cccc(OCc4ccccc4)c3)ccc2n1 | 0.51 | > 100 | pKi [1]: 6.33
31 | O=C(O)CCCO [OXYBATE] |  |  | EC50 [15]: 5000 µM
